{"data": "Assay results from different studies", "read-out": "cell growth or viability", "note": "Protocols differ between the studies behind these lines."}
{"SMILES": "O=c1cc(OCc2cc(-c3ccccn3)no2)c2ccccc2o1", "cell line": "Z-138", "test": "MTS", "conditions": "72 h", "endpoint": "IC50", "result": "> 100 µM"}
{"SMILES": "CN(C)CCNC(=O)c1ccc(-c2nc3ccc4[nH]ncc4c3c3c2CCCC3)cc1", "cell line": "G-361", "conditions": "72 h", "endpoint": "GI50", "result": "3.5 µM"}
{"SMILES": "O=C1C(=Nc2ccc(Cl)cc2Br)c2ccccc2N1Cc1ccc(Br)cc1", "cell line": "B16", "test": "MTT", "conditions": "48 h", "endpoint": "IC50", "result": "1.65 µM"}
{"SMILES": "CN(C)CCNC(=O)c1ccc(-c2nc3ccc4[nH]ncc4c3c3c2CCCCC3)c(F)c1", "cell line": "G-361", "conditions": "72 h", "endpoint": "GI50", "result": "3.55 µM"}
{"SMILES": "Cc1nc(Nc2ncc(C(=O)Nc3c(C)cccc3Cl)s2)cc(N2CC[C@H](O)C2)n1", "cell line": "Z-138", "test": "ATP luminescence", "conditions": "10 µM, 72 h", "endpoint": "inhibition", "result": "56%"}
{"SMILES": "C[C@H](Nc1ccc2c(c1)OCCn1cc(N3C(=O)OC[C@H]3C(F)F)nc1-2)C(N)=O", "cell line": "BT-20", "test": "ATP luminescence", "conditions": "5 days", "endpoint": "EC50", "result": "449 nM"}
{"SMILES": "CN(C)CCNC(=O)c1ccc(-c2nc3ccc4[nH]ncc4c3c3c2CCCCC3)cc1", "cell line": "G-361", "conditions": "72 h", "endpoint": "GI50", "result": "> 10 µM"}
{"SMILES": "COc1cc([C@@H]2c3cc4c(cc3[C@@H](O[C@@H]3O[C@@H]5CO[C@@H](C)O[C@H]5[C@H](O)[C@H]3O)[C@H]3COC(=O)[C@H]23)OCO4)cc(OC)c1O", "cell line": "Z-138", "test": "MTS", "conditions": "72 h", "endpoint": "IC50", "result": "0.08 µM"}
{"SMILES": "N#Cc1ccc(-c2cc(COc3cc(=O)oc4ccccc34)on2)cc1", "cell line": "Z-138", "test": "MTS", "conditions": "72 h", "endpoint": "IC50", "result": "> 100 µM"}
{"SMILES": "O=C(CCc1ccc(Cl)cc1)N1C(=O)C(=Nc2ccc(Cl)cc2Br)c2ccccc21", "cell line": "B16", "test": "MTT", "conditions": "48 h", "endpoint": "IC50", "result": "23.6 µM"}
{"SMILES": "Cc1nc(NC(=O)N2CCC[C@H]2C(N)=O)sc1-c1ccnc(C(C)(C)C(F)(F)F)c1", "cell line": "BT-20", "test": "ATP luminescence", "conditions": "5 days", "endpoint": "EC50", "result": "2480 nM"}
{"SMILES": "C=CCN1C(=O)C(=Nc2cccc(C)c2)c2ccccc21", "cell line": "B16", "test": "MTT", "conditions": "48 h", "endpoint": "IC50", "result": "28.6 µM"}
{"SMILES": "Cc1n[nH]c2ccc3nc(-c4ccc(C(=O)NCCN(C)C)cc4F)c4c(c3c12)CCCCC4", "cell line": "G-361", "conditions": "72 h", "endpoint": "GI50", "result": "> 10 µM"}
{"SMILES": "Cc1ccc(CN2C(=O)C(=Nc3c(C(C)C)cccc3C(C)C)c3ccccc32)cc1", "cell line": "B16", "test": "MTT", "conditions": "48 h", "endpoint": "IC50", "result": "57.2 µM"}
{"SMILES": "FC(F)(F)c1cc(OCc2cc(-c3ccccc3)no2)c2ccccc2n1", "cell line": "Z-138", "test": "MTS", "conditions": "72 h", "endpoint": "IC50", "result": "68.2 µM"}
{"SMILES": "CCc1nc(C(N)=O)c(Nc2ccc(N3CCC(N4CCN(C)CC4)CC3)c(OC)c2)nc1NC1CCOCC1", "cell line": "G-361", "conditions": "72 h", "endpoint": "GI50", "result": "1.17 µM"}
{"SMILES": "O=C1C(=Nc2ccccc2Br)c2ccccc2N1Cc1ccccc1", "cell line": "B16", "test": "MTT", "conditions": "48 h", "endpoint": "IC50", "result": "0.5 µM"}
